In paper PMC3685236 (International Journal of Molecular Sciences, 2007):
Like-named read-outs stand apart in the source and are kept apart here.

Experiments:
Type in all cases: cell-based
HeLa cells = assay: Antiproliferative activity, Kenacid Blue R dye binding cell survival, HeLa; details: Homo sapiens
In short: (§1)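 Adherent cells seeded at 2,000/well (HeLa, Fem-X) or 6,000/well (LS174); compounds added 20 h later at five double-diluted concentrations (20 mM DMSO stocks, final 0–300 μM). Continuous 72 h exposure, 37 °C, 5% CO2. PBS wash, methanol/acetic acid (3:1) fixation, 0.04% Coomassie R-250 staining, A570. Survival % vs medium-only control after cell-free blank subtraction; IC50 read from survival–concentration plot.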

LS174 cells = assay: Antiproliferative activity, Kenacid Blue R dye binding cell survival, LS174; details: Homo sapiens, LS174, 72 h, read-out: IC50 (μM) LS174
In short: as §1

K562 cells = assay: Antiproliferative activity, Kenacid Blue R dye binding cell survival, K562; details: Homo sapiens, K562, 72 h, read-out: IC50 (μM) K562
In short: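 K562 suspension culture in RPMI 1640 with 10% heat-inactivated FBS, 3 mM glutamine, 25 mM Hepes, pH 7.2. Seeded 3,000 cells/well and dosed 2 h later at five double-diluted concentrations (final 0–300 μM, from DMSO stocks). Exposure was 72 h at 37 °C, 5% CO2. Total protein by Kenacid Blue R (Coomassie R-250) staining, A570, blank-corrected. IC50 taken from survival % vs concentration.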

Fem-X cells = assay: Antiproliferative activity, Kenacid Blue R dye binding cell survival, Fem-X; details: Homo sapiens, 72 h, read-out: IC50 (μM) Fem-X
In short: as §1

PBMC = assay: Cytotoxicity toward healthy peripheral blood mononuclear cells; details: Homo sapiens, 72 h, read-out: IC50 PBMC
In short: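 Unstimulated PBMC (no mitogen) were isolated from heparinized blood of two healthy donors by Lymphoprep gradient and washed three times in Haemaccel. Seeded at 150,000/well, then dosed 2 h later in triplicate at five final concentrations. After 72 h, cells were centrifuged (10 min, 2,000 rpm), fixed in methanol/acetic acid and stained with Kenacid Blue R, and A570 was read. Survival % vs medium control, cell-free blank subtracted.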

[1] = read-out: Obtained log(1/(IC50)) (converted)

SMILES: O=C(O)CC(O)c1ccccc1Cl (stereo not shown) [Compound 8, 3-Hydroxy-3-(2-chlorophenyl)propanoic acid]
- IC50 (HeLa cells; 72 h, read-out: IC50 (μM) HeLa): 118 µM
- IC50 (HeLa cells; [1]): 118 µM
- IC50 (LS174 cells): > 200 µM
- IC50 (K562 cells): > 200 µM
- IC50 (Fem-X cells): > 200 µM

SMILES: CC(C(=O)O)C(O)(c1ccccc1)c1ccccc1 (stereo not shown) [Compound 6, 3-Hydroxy-2-methyl-3,3-diphenylpropanoic acid]
- IC50 (HeLa cells; 72 h, read-out: IC50 (μM) HeLa): 99.4 µM
- IC50 (HeLa cells; [1]): 99.3 µM

SMILES: CC(C)(C(=O)O)C(C)(O)c1ccccc1 (stereo not shown) [Compound 11, 3-Hydroxy-2,2-dimethyl-3-phenylbutanoic acid]
- IC50 (PBMC): > 300 µM
- IC50 (HeLa cells; 72 h, read-out: IC50 (μM) HeLa): 133 µM
- IC50 (HeLa cells; [1]): 133 µM

SMILES: CC(C)(C(=O)O)C(C)(O)c1ccc(-c2ccccc2)cc1 (stereo not shown) [Compound 1, 3-Hydroxy-2,2-dimethyl-3-(4-biphenylyl)butanoic acid]
- IC50 (PBMC): > 300 µM
- IC50 (HeLa cells; 72 h, read-out: IC50 (μM) HeLa): 62.2 µM
- IC50 (HeLa cells; [1]): 62.2 µM
- IC50 (LS174 cells): 154 µM
- IC50 (K562 cells): 141 µM
- IC50 (Fem-X cells): 205 µM

SMILES: CC(C)(C(=O)O)C(O)c1ccc(Cl)cc1 (stereo not shown) [Compound 7, 3-Hydroxy-2,2-dimethyl-3-(4-chlorophenyl)propanoic acid]
- IC50 (PBMC): > 300 µM
- IC50 (HeLa cells; 72 h, read-out: IC50 (μM) HeLa): 106 µM
- IC50 (HeLa cells; [1]): 106 µM
- IC50 (LS174 cells): > 200 µM
- IC50 (K562 cells): > 200 µM
- IC50 (Fem-X cells): > 200 µM

SMILES: CC(C)(C(=O)O)C(O)c1ccccc1 (stereo not shown) [Compound 13, 3-Hydroxy-2,2-dimethyl-3-phenylpropanoic acid]
- IC50 (HeLa cells; 72 h, read-out: IC50 (μM) HeLa): 165 µM
- IC50 (HeLa cells; [1]): 165 µM

SMILES: CC(C)Cc1ccc(C(C)(O)CC(=O)O)cc1 (stereo not shown) [Compound 12, 3-Hydroxy-3(4-isobutylphenyl)butanoic acid]
- IC50 (PBMC): > 300 µM
- IC50 (HeLa cells; 72 h, read-out: IC50 (μM) HeLa): 151 µM
- IC50 (HeLa cells; [1]): 151 µM
- IC50 (LS174 cells): > 200 µM
- IC50 (K562 cells): > 200 µM
- IC50 (Fem-X cells): > 200 µM

SMILES: O=C(O)CC(O)(c1ccccc1)c1ccccc1 [Compound 14, 3-Hydroxy-3,3-diphenylpropanoic acid]
- IC50 (HeLa cells; 72 h, read-out: IC50 (μM) HeLa): 183 µM
- IC50 (HeLa cells; [1]): 182 µM

SMILES: CC(O)(CC(=O)O)c1ccc(-c2ccccc2)cc1 (stereo not shown) [Compound 4, 3-Hydroxy-3-(4-biphenylyl)butanoic acid]
- IC50 (PBMC): > 300 µM
- IC50 (HeLa cells; 72 h, read-out: IC50 (μM) HeLa): 98.7 µM
- IC50 (HeLa cells; [1]): 98.6 µM
- IC50 (LS174 cells): > 200 µM
- IC50 (K562 cells): > 200 µM
- IC50 (Fem-X cells): > 200 µM

SMILES: CC(C)(C(=O)O)C(O)(c1ccccc1)c1ccccc1 [Compound 2, 3-Hydroxy-2,2-dimethyl-3,3-diphenylpropanoic acid]
- IC50 (HeLa cells; 72 h, read-out: IC50 (μM) HeLa): 80.6 µM
- IC50 (HeLa cells; [1]): 80.5 µM

SMILES: CC(C(=O)O)C(O)c1ccccc1Cl (stereo not shown) [Compound 3, 3-Hydroxy-2-methyl-3-(2-chlorophenyl)propanoic acid]
- IC50 (PBMC): > 300 µM
- IC50 (HeLa cells; 72 h, read-out: IC50 (μM) HeLa): 97.2 µM
- IC50 (HeLa cells; [1]): 97.3 µM
- IC50 (LS174 cells): 93 µM
- IC50 (K562 cells): 92 µM
- IC50 (Fem-X cells): 89 µM
